Results as given in ChEMBL document CHEMBL2169868, “Flavone-based novel antidiabetic and antidyslipidemic agents” (J Med Chem, 2012).

Columns and labels:
[1] = tested on: Syrian golden hamster; assay: Antidyslipidemic activity in high fructose and high-fat diet fed dyslipidemic Syrian golden hamster model assessed as reduction in cholesterol level at 30 mg/kg/day, po for 7 day, po; assay type: functional, Mesocricetus auratus; set-up: scale not given: the % may be the effect or the level left
[2] = tested on: Syrian golden hamster; assay: Antidyslipidemic activity in high fructose and high-fat diet fed dyslipidemic Syrian golden hamster model assessed as increase in HDL-cholesterol level at 100 mg/kg/day, po for 7 days; assay type: functional, Mesocricetus auratus
Summary of the method: (§1)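 Syrian golden hamsters fed high-fructose high-fat diet; oral dosing in 1% gum acacia at 10, 30, 100 mg/kg (or 25 mg/kg) for 7 days, sham control given vehicle; plasma TG, cholesterol, LDL-C, HDL-C, glycerol and NEFA (kits), lipoprotein lipase activity and body weight; % change versus HFD control, six hamsters per group.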

[3] = tested on: Mus musculus; assay: Antidiabetic activity in diabetic C57BL/KsJ db/db mouse model assessed as improvement in glucose tolerance in hyperglycemia at 100 mg/kg, po measured 2 hrs post dose; assay type: functional
[4] = tested on: Mus musculus; assay: Antidiabetic activity in diabetic C57BL/KsJ db/db mouse model assessed as reduction in postprandial glucose level in hyperglycemia at 1 mg/kg, po measured 2 hrs post dose; assay type: functional; set-up: scale not given: the % may be the effect or the level left
Summary of the method: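 db/db mice (C57BL/KsJ, 12−18 weeks, 40−50 g; selected by glucose 200−350 mg/dL) dosed orally daily for 10 consecutive days at 1, 3, 10, 25 or 50 mg/kg; postprandial blood glucose profile recorded on day 6 with food access interrupted; mean % change versus vehicle in 5 animals per group; Student t test.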

[5] = tested on: Syrian golden hamster; assay: Antidyslipidemic activity in high fructose and high-fat diet fed dyslipidemic Syrian golden hamster model assessed as reduction in LDL-cholesterol level at 100 mg/kg/day, po for 7 days; assay type: functional, Mesocricetus auratus; set-up: scale not given: the % may be the effect or the level left; summary of the method: as §1
[6] = tested on: Mus musculus; assay: Antidiabetic activity in diabetic C57BL/KsJ db/db mouse model assessed as improvement in glucose tolerance in hyperglycemia at 10 mg/kg, po measured 2 hrs post dose; assay type: functional
[7] = tested on: Syrian golden hamster; assay: Antidyslipidemic activity in high fructose and high-fat diet fed dyslipidemic Syrian golden hamster model assessed as increase in lipoprotein lipase level at 30 mg/kg/day, po for 7 day, po; assay type: functional, Mesocricetus auratus; summary of the method: as §1
[8] = tested on: Syrian golden hamster; assay: Antidyslipidemic activity in high fructose and high-fat diet fed dyslipidemic Syrian golden hamster model assessed as reduction in triglyceride level at 10 to 100 mg/kg/day for 7 days; assay type: functional, organism-based; conditions: Mesocricetus auratus; summary of the method: as §1
[9] = Tmax in Sprague-Dawley rat at 25 mg/kg, po by LC-MS/MS method; assay type: ADME, organism-based; set-up: dose 25 mg/kg, route oral; conditions: in vivo
Summary of the method: (§2)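 Male Sprague−Dawley rats given a single 25 mg/kg oral dose (aqueous 0.5% methyl cellulose suspension for one compound). Blood drawn from 0.08 to 48 h. LC-MS/MS, linear range 0.78−400 ng/mL.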

[10] = tested on: Rattus norvegicus; assay: Volume of distribution in Sprague-Dawley rat at 25 mg/kg, po by LC-MS/MS method; assay type: ADME, organism-based; set-up: dose 25 mg/kg, route oral; conditions: in vivo; summary of the method: as §2
[11] = tested on: Syrian golden hamster; assay: Antidyslipidemic activity in high fructose and high-fat diet fed dyslipidemic Syrian golden hamster model assessed as increase in HDL-cholesterol level at 10 to 100 mg/kg/day for 7 days; assay type: functional, organism-based; conditions: Mesocricetus auratus; summary of the method: as §1
[12] = tested on: Syrian golden hamster; assay: Antidyslipidemic activity in high fructose and high-fat diet fed dyslipidemic Syrian golden hamster model assessed as reduction in cholesterol level at 100 mg/kg/day, po for 7 days; assay type: functional, Mesocricetus auratus; set-up: scale not given: the % may be the effect or the level left; summary of the method: as §1
[13] = tested on: Syrian golden hamster; assay: Antidyslipidemic activity in high fructose and high-fat diet fed dyslipidemic Syrian golden hamster model assessed as increase in HDL-cholesterol level at 10 mg/kg/day, po for 7 day, po; assay type: functional, Mesocricetus auratus; summary of the method: as §1
[14] = tested on: Syrian golden hamster; assay: Antidyslipidemic activity in high fructose and high-fat diet fed dyslipidemic Syrian golden hamster model assessed as reduction in NEFA level at 30 mg/kg/day, po for 7 day, po; assay type: functional, Mesocricetus auratus; set-up: scale not given: the % may be the effect or the level left; summary of the method: as §1
[15] = tested on: Syrian golden hamster; assay: Antidyslipidemic activity in high fructose and high-fat diet fed dyslipidemic Syrian golden hamster model assessed as increase in lipoprotein lipase level at 10 mg/kg/day, po for 7 day, po; assay type: functional, Mesocricetus auratus; summary of the method: as §1
[16] = Elimination half life in Sprague-Dawley rat at 25 mg/kg, po by LC-MS/MS method; assay type: ADME, organism-based; set-up: dose 25 mg/kg, route oral; conditions: in vivo, read-out: beta t1/2 (converted); summary of the method: as §2
[17] = tested on: Syrian golden hamster; assay: Antidyslipidemic activity in high fructose and high-fat diet fed dyslipidemic Syrian golden hamster model assessed as reduction in triglyceride level at 25 mg/kg/day for 7 days; assay type: functional, Mesocricetus auratus; set-up: scale not given: the % may be the effect or the level left
Summary of the method: (§3)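 HFD-fed Syrian golden hamsters, six per group, fed a high-fructose diet. Oral dosing in 1% gum acacia for 7 days. Sham group received vehicle. Plasma TG was measured and body weight tracked. Results given as % change versus HFD control.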

[18] = tested on: Syrian golden hamster; assay: Antidyslipidemic activity in high fructose and high-fat diet fed dyslipidemic Syrian golden hamster model assessed as increase in HDL-cholesterol level at 25 mg/kg/day for 7 days; assay type: functional, Mesocricetus auratus
[19] = Plasma clearance in Sprague-Dawley rat at 2.5 mg/kg, iv by LC-MS/MS method; assay type: ADME, organism-based; set-up: dose 2.5 mg/kg, route intravenous
Summary of the method: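 Male Sprague−Dawley rats given a single 2.5 mg/kg iv dose; one formulation was DMF/PG/water (2:4:4), 0.2 μ filtered. Blood drawn from 0.08 to 48 h. Plasma assayed by LC-MS/MS with linear range 0.78−400 ng/mL.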

[20] = tested on: Syrian golden hamster; assay: Antidyslipidemic activity in high fructose and high-fat diet fed dyslipidemic Syrian golden hamster model assessed as reduction in triglyceride level at 100 mg/kg/day, po for 7 days; assay type: functional, Mesocricetus auratus; set-up: scale not given: the % may be the effect or the level left; summary of the method: as §3
[21] = tested on: Mus musculus; assay: Antihyperglycemic activity in diabetic C57BL/KsJ db/db mouse model assessed as improvement in glucose tolerance in hyperglycemia at 25 mg/kg, po qd for 10 days; assay type: functional
Summary of the method: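 Male/female C57BL/KsJ db/db mice, 12−18 weeks, 40−50 g, selected for glucose 200−350 mg/dL. Oral dosing daily for 10 days. OGTT on day 10 after an overnight fast: compound at −30 min, then 3 g/kg oral glucose at 0 min. Glucose read at 30, 60, 90 and 120 min. AUC taken versus vehicle, 5 mice per group.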

[22] = tested on: Syrian golden hamster; assay: Antidyslipidemic activity in high fructose and high-fat diet fed dyslipidemic Syrian golden hamster model assessed as increase in lipoprotein lipase level at 100 mg/kg/day, po for 7 days; assay type: functional, Mesocricetus auratus; summary of the method: as §1
[23] = tested on: Mus musculus; assay: Antidyslipidemic activity in diabetic C57BL/KsJ db/db mouse model assessed as increase in plasma HDL-C/cholesterol ratio at 25 mg/kg, po qd for 10 days; assay type: functional
Summary of the method: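 db/db mice (blood glucose 200−350, TG 170−250, cholesterol 170−250, HDL-C 32−40 mg/dL) dosed orally at 25 mg/kg daily for 10 days; retro-orbital blood taken on day 11 for plasma TG, cholesterol and HDL-C (and HDL-C/CHOL ratio); mean % change versus vehicle control, 5 mice per group; Student t test.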

[24] = tested on: Mus musculus; assay: Antihyperglycemic activity in diabetic C57BL/KsJ db/db mouse model assessed as reduction in plasma insulin level in hyperglycemia at 25 mg/kg, po qd for 10 days; assay type: functional; set-up: scale not given: the % may be the effect or the level left
Summary of the method: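 db/db mice dosed orally every day for 10 days. On day 11, retro-orbital blood was drawn and plasma insulin measured. Mean % change versus vehicle-treated control, 5 mice per group; Student t test.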

[25] = tested on: Mus musculus; assay: Antidiabetic activity in diabetic C57BL/KsJ db/db mouse model assessed as improvement in glucose tolerance in hyperglycemia at 25 mg/kg, po measured 2 hrs post dose; assay type: functional
[26] = tested on: Syrian golden hamster; assay: Reduction in body weight in high fructose and high-fat diet fed dyslipidemic Syrian golden hamster model at 100 mg/kg/day, po for 7 days; assay type: functional, Mesocricetus auratus; set-up: scale not given: the % may be the effect or the level left; summary of the method: as §3

`CC(C)(C)NC[C@H](O)COc1ccc2c(=O)cc(-c3cc(OCc4ccccc4)cc(OCc4ccccc4)c3)oc2c1` showed an Activity [1] of 27.2%, an Activity [2] of 27.9% and an Activity [3] of 59.4%. It also gave an Activity [4] of 14.8%, an Activity [5] of 68.4% and an Activity [6] of 39.9%. The Activity [7] was 31.2%, the Activity [8] was “Dose-dependent effect” and the Tmax [9] was 8 h. The Vd [10] was 107.41 L/kg, the Activity [11] was “Dose-dependent effect” and the Activity [12] was 50.7%. For the same compound, the Activity [13] was 9.37%, the Activity [14] was 26.3% and the Activity [15] was 13.2%. For the same compound, the half-life [16] was 19.8 h, the Activity [17] was 34.7% and the Activity [18] was 20.5%. It also gave a clearance [19] of 62 mL/min/kg, an Activity [20] of 76.3% and an Activity [21] of 38.8%. The Activity [22] was 69.7%, the “Percent increase in HDL-C/cholesterol ratio vs vehicle” value [23] was 92.5 and the Activity [24] was 53.4%. The Activity [25] was 44.6% and the Activity [26] was 12.5%.
